These results are taken from ChEMBL document CHEMBL2396641, “Synthesis, antioxidant, and antimicrobial evaluation of some 2-arylbenzimidazole derivatives” (Bioorg Med Chem Lett, 2013).

For orientation: EC50 means the concentration that produces a half-maximal response. A word on the MBC: it is the lowest tested concentration that kills the bacteria rather than only halting them. High values mean weaker bactericidal potency, low ones greater bactericidal potency. A word on the MIC: it is the lowest concentration that inhibits growth of the organism. Lower therefore signals a more susceptible organism. The IC50 is the concentration needed to halve the response being measured. A lower IC50 goes with greater potency. As a reminder, the inhibition is the share of the control response that was lost under treatment.

Each structure is given as a SMILES string. In brackets after ≈: the same amount, converted by molar mass. Activity calls are given as the source filed them. The rule behind the calls is not given here.

The subject of assay [1] is Radical scavenging activity. The assay is described as follows: Antioxidant activity assessed as DPPH radical scavenging activity after 30 mins by spectrophotometric analysis. It counts as functional. In short, it runs like this:
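DPPH radical bleaching followed as loss of absorbance at 517 nm; IC50 derived; mean ± SD, n = 3.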
In general terms: DPPH is a stable violet radical that fades when it is reduced.

In another assay the test system is Staphylococcus aureus. Briefly: Antibacterial activity against Staphylococcus aureus after 24 hrs by agar dilution method. It is filed as functional. (In general: Agar dilution tests growth on a series of plates holding different concentrations.)
A short description of assay [2]: Antioxidant activity assessed as hydroxyl radical scavenging activity after 1 hr by spectrophotometric analysis. It counts as functional.
A further assay relates to Escherichia coli. Briefly: Antibacterial activity against Escherichia coli after 24 hrs by agar dilution method. It is filed as functional.
In another assay the test system is NIH3T3. Briefly: Cytotoxicity against mouse NIH/3T3 cells after 48 hrs by SRB assay. It counts as cell-based. To be noted: NIH3T3, 48 h.
A short description of assay [3]: Antioxidant activity assessed as superoxide radical anion scavenging activity by spectrophotometric analysis. It is filed as functional.
A short description of assay [4]: Antioxidant activity assessed as ferric ion reducing ability at 1 to 50 uM after 20 mins by spectrophotometric analysis. It counts as functional.
The next assay concerns Pseudomonas aeruginosa. Briefly: Antibacterial activity against Pseudomonas aeruginosa after 24 hrs by agar dilution method. It counts as functional.
Assay [5] in a line: Antioxidant activity assessed as ferric ion reducing ability after 20 mins by spectrophotometric analysis. It counts as functional.
Assay [6] concerns Staphylococcus epidermidis. Briefly: Antibacterial activity against Staphylococcus albus after 24 hrs by agar dilution method. It is filed as functional.
Another assay concerns Bacillus cereus. Briefly: Antibacterial activity against Bacillus cereus after 24 hrs by agar dilution method. It is filed as functional.
For assay [7], the system named is A549. The assay is described as follows: Antioxidant activity in human A549 cells assessed as inhibition of AAPH-induced oxidative stress at 50 uM after 2 hrs by flow cytometric analysis relative to control. It counts as functional. Particulars: A549, 2 h. The essentials: (§1)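 A549 cells pretreated with AAPH 1 h to induce ROS stress, then compound added; intracellular ROS (hydrogen peroxides, hydroxyl radicals) quantified with DCFH-DA, by fluorescence imaging (×200) or flow cytometry; one representative of three independent experiments.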

Assay [8] relates to A549. Briefly: Antioxidant activity in human A549 cells assessed as inhibition of AAPH-induced oxidative stress at 100 uM after 2 hrs by flow cytometric analysis relative to control. It is filed as functional. To be noted: A549, 2 h. In short, it runs like this: as §1
The subject of assay [9] is A549. Briefly: Antioxidant activity in human A549 cells assessed as decrease in AAPH-induced oxidative stress after 2 hrs by DCFH-DA staining-based fluorescent microscopic analysis. It is filed as functional, cell-based. In short, it runs like this: as §1
For assay [10], the system named is A549. The assay is described as follows: Antioxidant activity in human A549 cells assessed as protection against H2O2-induced cell death at 50 to 100 uM preincubated for 1 hr prior to H2O2-challenge measured after 24 hrs by SRB assay. It counts as functional, cell-based. For orientation: The SRB assay estimates cell density from bound dye.

As for `Oc1ccc2[nH]c(-c3ccccc3O)nc2c1`, the half-maximal effective concentration (EC50) turned out to be 30 µM in assay [1], 124 µM in assay [2] and 169 µM in assay [3]. In addition, the MBC is 1.56 µM (≈ 0.353 µg/mL) against Staphylococcus aureus, 25 µM (≈ 5.66 µg/mL) against Escherichia coli, greater than 200 µM in assay [6] and 25 µM (≈ 5.66 µg/mL) with Bacillus cereus. Also, the MIC in the assay with Staphylococcus aureus is 1.56 µM (≈ 0.353 µg/mL); in the assay on Escherichia coli, 6.25 µM (≈ 1.41 µg/mL); in the assay on Pseudomonas aeruginosa, greater than 200 µM; in [6], 100 µM (≈ 22.6 µg/mL); against Bacillus cereus, 25 µM (≈ 5.66 µg/mL). This compound also had an IC50 in the assay on NIH3T3 greater than 200 µM. Also, in [4], the outcome was Active. The Activity entry in assay [5] was “Dose-dependent effect”.
Regarding `Oc1cccc(-c2nc3cc(O)ccc3[nH]2)c1`, the figures for the EC50 in assay [1], in assay [2] and in assay [3] were 40 µM, greater than 200 µM and greater than 200 µM, respectively. Also, the MBC in the assay with Staphylococcus aureus was 1.56 µM (≈ 0.353 µg/mL); in the assay with Escherichia coli it was greater than 200 µM; with Bacillus cereus it was 50 µM (≈ 11.3 µg/mL). Further, the MIC was 1.56 µM (≈ 0.353 µg/mL) with Staphylococcus aureus; 100 µM (≈ 22.6 µg/mL) in the assay with Escherichia coli; greater than 200 µM with Pseudomonas aeruginosa; greater than 200 µM in [6]; 25 µM (≈ 5.66 µg/mL) in the assay on Bacillus cereus. In addition, in the assay on NIH3T3, the 50% inhibitory concentration (IC50) is greater than 200 µM. The result in assay [4] was Active. In addition, in assay [5], the Activity result was “Dose-dependent effect”.
As for `Oc1ccc2[nH]c(-c3ccc(O)c(O)c3)nc2c1`, the 50% effective concentration (EC50) in assay [1] was 33 µM; in [2], 77 µM; in assay [3], greater than 200 µM. The MIC with Staphylococcus aureus is greater than 200 µM; with Escherichia coli, greater than 200 µM; against Pseudomonas aeruginosa it was greater than 200 µM; in assay [6], greater than 200 µM; in the assay with Bacillus cereus, 100 µM (≈ 24.2 µg/mL). In the assay with NIH3T3, this compound displayed an IC50 greater than 200 µM. In addition, the result in [4] was Active. For the same compound, the Activity result in assay [5] is “Dose-dependent effect”. Moreover, in the assay on Bacillus cereus, the MBC was greater than 200 µM.
`Oc1cc(O)cc(-c2nc3cc(O)ccc3[nH]2)c1`: the EC50 in assay [1] was 26 µM; in assay [2] it was greater than 200 µM; in assay [3], greater than 200 µM. For the same compound, the MBC against Staphylococcus aureus worked out at 0.78 µM (≈ 0.189 µg/mL); with Bacillus cereus it was 25 µM (≈ 6.06 µg/mL). In addition, the MIC is 0.78 µM (≈ 0.189 µg/mL) against Staphylococcus aureus; greater than 200 µM against Escherichia coli; greater than 200 µM against Pseudomonas aeruginosa; greater than 200 µM in assay [6]; 25 µM (≈ 6.06 µg/mL) against Bacillus cereus. In the assay with NIH3T3, this compound registered an IC50 greater than 200 µM. For the same compound, the outcome in [4] was Active. The Activity result in assay [5] was “Dose-dependent effect”.
As to `COc1ccc(O)cc1-c1nc2cc(O)ccc2[nH]1`, the EC50 was 23 µM in assay [1], greater than 200 µM in [2] and greater than 200 µM in assay [3]. In addition, the minimum inhibitory concentration (MIC) with Staphylococcus aureus is greater than 200 µM; against Escherichia coli, greater than 200 µM; in the assay on Pseudomonas aeruginosa, greater than 200 µM; in assay [6] it was greater than 200 µM; with Bacillus cereus it was 100 µM (≈ 25.6 µg/mL). In addition, the IC50 with NIH3T3 was greater than 200 µM. Moreover, in [4], the result was Active. Besides, the Activity result in assay [5] was “Dose-dependent effect”. Besides, the MBC in the assay with Bacillus cereus is greater than 200 µM.
Consider `COc1cc(O)ccc1-c1nc2cc(O)ccc2[nH]1`, for which the EC50 is 27 µM in assay [1], 46 µM in [2] and greater than 200 µM in [3]. Also, the inhibition at 50 µM in the assay on A549 [7] was 25.3%. Besides, the inhibition at 100 µM in the assay on A549 [8] was determined as 70.4%. Also, the result in the assay with A549 [9] and with A549 [10] was Active. The MIC against Staphylococcus aureus is greater than 200 µM; in the assay with Escherichia coli, 12.5 µM (≈ 3.2 µg/mL); in the assay on Pseudomonas aeruginosa, greater than 200 µM; in assay [6], greater than 200 µM; with Bacillus cereus, greater than 200 µM. This compound returned an MBC with Escherichia coli of 25 µM (≈ 6.41 µg/mL). In the assay on NIH3T3, this compound showed an IC50 greater than 200 µM. The Activity entry in [5] was “Dose-dependent effect”.
On to `COc1ccc(-c2nc3cc(O)ccc3[nH]2)c(OC)c1`, for which the EC50 in [1] was 32 µM; in assay [2], greater than 200 µM; in assay [3], greater than 200 µM. Moreover, the MBC with Staphylococcus aureus was found to be 0.39 µM (≈ 0.105 µg/mL); in the assay with Escherichia coli, 25 µM (≈ 6.76 µg/mL); with Bacillus cereus, 50 µM (≈ 13.5 µg/mL). Besides, the MIC is 0.39 µM (≈ 0.105 µg/mL) in the assay with Staphylococcus aureus; 12.5 µM (≈ 3.38 µg/mL) against Escherichia coli; greater than 200 µM against Pseudomonas aeruginosa; greater than 200 µM in assay [6]; 50 µM (≈ 13.5 µg/mL) in the assay with Bacillus cereus. The IC50 in the assay on NIH3T3 was greater than 200 µM. Moreover, the result in assay [4] was Active. The Activity result in assay [5] was “Dose-dependent effect”.
